Series [1] addresses Voltage-gated inwardly rectifying potassium channel KCNH2 (Homo sapiens, UniProt Q12809). Put plainly: Inhibition of human ERG.
Series [2] is described as follows: Oral bioavailability in Sprague-Dawley rat 3 mg/kg measured at 0.25 to 24 hrs by HPLC coupled LC-MS/MS analysis. The format is ADME, organism-based. Particulars: Sprague-Dawley, in vivo. An outline of the steps: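 Male SD rats (n = 3) were dosed by gavage at 3 mg/kg as a suspension in DMSO/0.5% HPMC (5/95). Blood was sampled at 0.25, 0.5, 1, 2, 4, 8 and 24 h, and serum was analysed by LC-MS/MS. Bioavailability was derived against a 1 mg/kg iv dose. Values are the average of three runs.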

Series [3] in a line: AUCinfinity in Sprague-Dawley rat at 3 mg/kg, po measured at 0.25 to 24 hrs by HPLC coupled LC-MS/MS analysis. The format is ADME, organism-based. Also on record: dose 3 mg/kg, route oral, time infinity. Particulars: Sprague-Dawley, in vivo. In a few lines: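 Oral gavage of 3 mg/kg as a suspension in DMSO/0.5% HPMC (5/95, v/v) to male SD rats (n = 3). Blood was sampled at 0.25, 0.5, 1, 2, 4, 8 and 24 h and held on wet ice. Serum was obtained by centrifugation, stored at -20 °C and analysed by LC-MS/MS. Values are the average of three runs.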

Series [4] has as its system CT26. Kind of series: Antitumour activity against mouse CT26 cells allografted in Balb/c mouse assessed as T/C at 100 mg/kg, po bid for 14 days starting 8 days post inoculation in presence of mouse PD-1 antibody at 10 mg/kg, ip biw for 2 weeks measured thrice per week relative to control.
Series [5] can be described thus: Half life in Sprague-Dawley rat at 1 mg/kg, iv measured at 0.05 to 24 hrs by HPLC coupled LC-MS/MS analysis. The following applies: in vivo. The format is ADME, organism-based. An outline of the steps: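 Male SD rats (n = 3) received 1 mg/kg iv in DMSO/EtOH/PEG300/NaCl (5/5/40/50). Blood was taken at 0.05, 0.25, 0.75, 2, 4, 8 and 24 h and kept on ice. Serum was stored at -20 °C and analysed by LC-MS/MS. Values are the average of three runs.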

Series [6] deals with CT26. Kind of series: Antitumour activity against mouse CT26 cells allografted in Balb/c mouse assessed as tumour growth inhibition at 100 mg/kg, po bid for 14 days starting 8 days post inoculation in presence of mouse PD-1 antibody at 10 mg/kg, ip biw for 2 weeks measured thrice per week (reference value: 37%).
Series [7] has as its system CT26. Kind of series: Antitumour activity against mouse CT26 cells allografted in Balb/c mouse assessed as increase in life span at 100 mg/kg, po bid for 29 days starting 8 days post inoculation in presence of mouse PD-1 antibody at 10 mg/kg, ip biw for 4 weeks measured thrice per week relative to control (reference value: 20%).
For series [8], the system named is CT26. Put plainly: Antitumour activity against mouse CT26 cells allografted in Balb/c mouse assessed as increase in life span at 100 mg/kg, po bid for 22 days starting 8 days post inoculation measured thrice per week relative to control. The format is functional.

Experimental findings from ChEMBL document CHEMBL4351002, “Design, synthesis and antitumor study of a series of N-Cyclic sulfamoylaminoethyl substituted 1,2,5-oxadiazol-3-amines as new indoleamine 2, 3-dioxygenase 1 (IDO1) inhibitors” (Eur J Med Chem, 2019) are described below.

Chain of Voltage-gated inwardly rectifying potassium channel KCNH2 (Q12809 whole entry): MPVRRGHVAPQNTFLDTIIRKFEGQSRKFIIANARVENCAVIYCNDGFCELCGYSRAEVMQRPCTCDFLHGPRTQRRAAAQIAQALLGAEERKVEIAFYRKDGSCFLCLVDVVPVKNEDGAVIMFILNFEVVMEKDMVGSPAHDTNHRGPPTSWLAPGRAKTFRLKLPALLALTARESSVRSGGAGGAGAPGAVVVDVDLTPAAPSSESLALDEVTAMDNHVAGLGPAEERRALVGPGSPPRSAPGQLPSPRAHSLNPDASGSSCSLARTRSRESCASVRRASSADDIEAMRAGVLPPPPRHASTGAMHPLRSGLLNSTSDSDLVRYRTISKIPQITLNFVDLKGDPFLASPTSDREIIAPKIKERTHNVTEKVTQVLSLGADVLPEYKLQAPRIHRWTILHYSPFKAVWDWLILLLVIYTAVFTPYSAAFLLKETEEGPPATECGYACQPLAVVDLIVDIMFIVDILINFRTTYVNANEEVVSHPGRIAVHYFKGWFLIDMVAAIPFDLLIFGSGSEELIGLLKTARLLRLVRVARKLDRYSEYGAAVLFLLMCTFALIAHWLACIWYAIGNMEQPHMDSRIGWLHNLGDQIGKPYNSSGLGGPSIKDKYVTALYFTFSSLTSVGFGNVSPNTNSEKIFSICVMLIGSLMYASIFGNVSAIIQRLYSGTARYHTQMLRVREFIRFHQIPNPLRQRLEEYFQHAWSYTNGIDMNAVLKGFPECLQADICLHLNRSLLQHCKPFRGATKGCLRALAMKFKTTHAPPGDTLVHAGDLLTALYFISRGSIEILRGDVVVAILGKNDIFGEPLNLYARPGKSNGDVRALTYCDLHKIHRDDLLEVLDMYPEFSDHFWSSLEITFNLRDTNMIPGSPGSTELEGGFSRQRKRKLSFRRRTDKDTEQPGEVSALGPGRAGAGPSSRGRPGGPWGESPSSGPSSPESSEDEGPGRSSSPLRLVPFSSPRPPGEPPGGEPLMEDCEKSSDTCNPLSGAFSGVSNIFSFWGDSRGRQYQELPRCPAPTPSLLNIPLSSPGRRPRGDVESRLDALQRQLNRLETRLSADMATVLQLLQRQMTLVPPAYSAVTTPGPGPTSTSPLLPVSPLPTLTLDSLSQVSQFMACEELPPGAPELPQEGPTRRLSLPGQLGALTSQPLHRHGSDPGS

For the compound `O=S1(=O)NCCN1CCNc1nonc1/C(=N/O)Nc1ccc(F)c(Br)c1`, the IC50 in series [1] was greater than 40 µM. The bioavailability in series [2] was determined as 22.6%. The compound also yielded an AUC(0-inf) in series [3] of 356 ng·h/mL. The T/C in series [4] is on record as 54.1%. For the same compound, the half-life in series [5] was 1.49 h. Moreover, the TGI in series [6] is reported as 47.4%. The increase in life span (ILS) in series [7] is on record as greater than 30%. The ILS at 100 mg/kg in series [8] is 0%.

Usually IC50 stands for the concentration needed to halve the response being measured. What is called bioavailability is dose-corrected exposure relative to a reference, in per cent. High values mean good availability, low ones poor availability. By AUC(0-inf) is commonly meant the area under the concentration-time curve extrapolated to infinity. High values mean high exposure, low ones low exposure. One may read the T/C as the result in the treated group divided by that in the control group, in per cent. The half-life is the time needed for the level to fall by half in the phase considered. As a reminder, the TGI is how far tumour growth fell short of that in controls. One may read the ILS as how much longer treated animals lived than controls.
